A short description of assay [1]: Inhibitory activity against GalNAc transferase 1 at a concentration of 1000 uM. The procedure, abridged:
(§1)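 Bovine ppGalNAc-T1 (EC 2.4.1.41), secreted 6His-tagged protein from baculovirus-infected insect cells, Ni-NTA purified (0.5 U/mg). Stopped with ice-cold water; glycopeptide recovered on C18 cartridge, eluted with methanol, scintillation counted. Inhibition reported as relative %.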

Assay [2] can be described thus: Inhibitory activity against GalNAc transferase 1 at a concentration of 200 uM. The procedure, abridged:
as §1

Assay [3] is described as follows: Inhibitory activity against GalNAc transferase 1 at a concentration of 20 uM. The procedure, abridged: as §1

Broadly, the inhibition is the drop in the measured response relative to a control, in per cent. A high value points to strong suppression.

`COCC1OC(OP(=O)(O)OP(=O)(O)OC[C@H]2OC(n3ccc(=O)[nH]c3=O)[C@H](O)[C@@H]2O)C(NC(C)=O)C(O)C1O` (some centres not stated): the inhibition in assay [1] is 76%; in assay [2], 17%; in assay [3] it was 0%.
The like results for `COC1C(O)C(CO)OC(OP(=O)(O)OP(=O)(O)OC[C@H]2OC(n3ccc(=O)[nH]c3=O)[C@H](O)[C@@H]2O)C1NC(C)=O` (some centres not stated) were, in that order, 74%, 30% and 0%.
`COC1C(CO)OC(OP(=O)(O)OP(=O)(O)OC[C@H]2OC(n3ccc(=O)[nH]c3=O)[C@H](O)[C@@H]2O)C(NC(C)=O)C1O` (some centres not stated): the inhibition in assay [1] stood at 72%; in assay [2], 7%; in assay [3] it was 0%.
As to `CC(=O)N[C@@H]1[C@H](OP(=O)(O)OP(=O)(O)OC[C@H]2O[C@@H](n3ccc(=O)[nH]c3=O)[C@H](O)[C@@H]2O)O[C@@H](CO)[C@H](O)[C@H]1O`, the inhibition in assay [1] is 79%; in assay [2], 39%; in assay [3] it was 0%.

The values are drawn from ChEMBL document CHEMBL1136404, “Synthesis and biological evaluation of new UDP-GalNAc analogues for the study of polypeptide-alpha-GalNAc-transferases” (Bioorg Med Chem Lett, 2003).
